# TAAR1 antag = human TAAR1 antagonists, primary screen, Fluo-8 calcium fluorescence, CHO RD-HGA16 cells. Trace amine-associated receptor 1 (Homo sapiens), Q96RJ0. actives 1.5% (n = 360,000). antagonist. inhibition, % at 3 µM. AID 624466, 2012;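 active = inhibition above a per-plate cutoff, the mean inhibition of test compounds on that plate plus 3 SD, cut at about 49% in these data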;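 also: 0% = DMSO plus EC80 beta-PEA response and 100% = DMSO alone without agonist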
# Target sequence (Q96RJ0 whole entry, looked up): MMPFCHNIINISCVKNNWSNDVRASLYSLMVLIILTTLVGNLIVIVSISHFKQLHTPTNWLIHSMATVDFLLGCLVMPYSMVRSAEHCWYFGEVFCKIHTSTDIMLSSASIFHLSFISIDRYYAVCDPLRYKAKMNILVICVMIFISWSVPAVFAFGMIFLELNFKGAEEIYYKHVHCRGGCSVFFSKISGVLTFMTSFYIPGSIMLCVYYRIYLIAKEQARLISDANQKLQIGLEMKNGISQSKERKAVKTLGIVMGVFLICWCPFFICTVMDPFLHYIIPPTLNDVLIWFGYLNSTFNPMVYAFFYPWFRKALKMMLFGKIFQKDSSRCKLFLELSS
#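 Material: RD-HGA16 CHO cells with stable hTAAR1 and Gα16; Dosing: single nominal final test compound concentration of 3 µM; Schedule: seeding 17-24 h prior, 75-min 37 °C, 30-min RT dye loading; Detection: kinetic Fluo-8 calcium fluorescence measurement; Measure: % inhibition from peak post-agonist over basal fluorescence ratio; Benchmarks: vehicle and agonist controls.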
# OXTR potentiator = human OXTR potentiators, primary screen, fluorescence, CHO-OTR cells, Fluo-8 calcium; activation, % at 3 µM; Oxytocin receptor (Homo sapiens), P30559; Fluo-8 calcium fluorescence, potentiator mode; 0% = oxytocin EC15, 100% = EC100; actives 0.061% (n = 320,000);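 active = activation above that plate's cutoff, the mean activation of tested compounds plus 3 SD, cut at about 6.6% in these data, passing the limit was not always enough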;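 also: 100% uses oxytocin at 75 nM as the full agonist control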
#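 System: human OTR in CHO cells / Also added: sub-maximal oxytocin, roughly EC15 / Control set: EC15 oxytocin low, 75 nM oxytocin high / Schedule: 6 min compound pre-incubation at room temperature, 100 s kinetic read / Compound: single-point 3.0 µM / Replication: singlicate / Technique: Fluo-8 calcium dye fluorescence / Read-out basis: % activation of max/min ratio relative to oxytocin controls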
# V1R ag counter = agonists of human V1a receptor, primary screen, counter-screen for OXTR agonist project, fluorescence, CHO-V1R cells; Vasopressin V1a receptor (Homo sapiens), P37288; Fluo-8 calcium fluorescence, agonist mode; 0% DMSO, 100% 3 nM vasopressin; activation, % at 3 µM; actives 0.25% (n = 320,000); AID 2797, 2010;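 active = activation above the mean activation of all tested compounds plus 3 SD, per screening run, cut at about 20% in these data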;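 also: signal is peak over basal fluorescence ratio across a 100 second FLIPR read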
# Target sequence (P37288 whole entry, looked up): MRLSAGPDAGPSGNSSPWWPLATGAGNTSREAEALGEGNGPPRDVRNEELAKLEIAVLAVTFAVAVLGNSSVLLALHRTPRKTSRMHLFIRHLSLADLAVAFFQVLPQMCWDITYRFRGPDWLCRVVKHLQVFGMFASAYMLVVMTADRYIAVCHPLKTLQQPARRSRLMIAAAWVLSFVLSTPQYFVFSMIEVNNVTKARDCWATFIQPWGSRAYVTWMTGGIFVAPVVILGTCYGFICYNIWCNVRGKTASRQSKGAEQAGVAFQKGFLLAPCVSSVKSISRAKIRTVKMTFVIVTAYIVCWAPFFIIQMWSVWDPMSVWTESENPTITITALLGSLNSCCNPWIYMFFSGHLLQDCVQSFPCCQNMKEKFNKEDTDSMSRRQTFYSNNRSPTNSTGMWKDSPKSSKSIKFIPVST
# OXTR ag = human OXTR agonists, primary screen, fluorescence, CHO-OTR cells, Fluo-8 calcium. actives 0.32% (n = 320,000). AID 2435, 2010. Oxytocin receptor (Homo sapiens), P30559. Fluo-8 calcium fluorescence; normalized: DMSO 0%, oxytocin 100%. activation, % at 3 µM;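 active = activation above the mean of all tested compounds plus 3 SD, cutoff set per screening run, cut at about 20% in these data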;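 also: peak over basal fluorescence ratio from a 100 s FLIPR kinetic read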
# TAAR1 agonist = human TAAR1 agonists, primary screen, Fluo-8 calcium fluorescence, CHO RD-HGA16 cells; vehicle wells 0%, saturating PEA agonist 100%; AID 624467, 2012; activation, % at 3 µM; Trace amine-associated receptor 1 (Homo sapiens), Q96RJ0; actives 0.99% (n = 360,000);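 active = activation above the mean activation of all test compounds in the run plus 3 SD, cut at about 38% in these data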
#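 Test system: RD-HGA16 (CHO) cells co-expressing Gα16 and hTAAR1 | Doses: Single dose, 3 µM | Schedule: 17-24 h seeding, 75 min 37 °C dye, 30 min RT | Evaluation: % activation from peak over basal fluorescence ratio, DMSO-to-PEA scaled | Technique: Kinetic Fluo-8 calcium fluorescence | Benchmarks: Low control DMSO, high control PEA (EC100)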
# nonsel antag count = nonselective antagonists in TAAR1 counter-screen cells, counter-screen for hTAAR1 antagonist project, cell-based, fluorescence, calcium; shares compounds with TAAR1 antag; counterscreen cell line, antagonist mode; inhibition, % at 3 µM; actives 77% (n = 2,400); AID 651780, 2012; in the data active = inhibition above about 22%;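 also: CHO-Ga16 host cells stimulated with ATP at an EC80 level; 0% = agonist EC80 plus vehicle and 100% = vehicle without agonist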
# TAAR1 ant conf = human TAAR1 antagonists, retest of hits, confirmation, cell-based, fluorescence; shares compounds with TAAR1 antag; TAAR1-expressing cells, fluorescence antagonist read-out; inhibition, % at 3 µM; actives 40% (n = 2,400); AID 651785, 2012; in the data active = inhibition above about 49%;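 also: CHO-Ga16 host cells challenged with agonist PEA near its EC80; 0% = agonist at EC80 plus vehicle and 100% = vehicle with no agonist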
# Ga16 nonsel ag = calcium activation in Ga16-expressing cells, counter-screen for TAAR1 antagonist project, cell-based, fluorescence | shares compounds with TAAR1 antag | agonist counterscreen | activation, % at 3 µM | actives 18% (n = 2,400); in the data active = activation above about 12%;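 also: 0% = vehicle wells and 100% = saturating stimulus response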
# TAAR1 ag count = TAAR1 activation by candidate antagonists – cell-based, fluorescence, counter-screen for TAAR1 antagonist project; shares compounds with TAAR1 antag; hTAAR1 cell line, agonist mode; activation, % at 3 µM; actives 2% (n = 2,400); in the data active = activation above about 37%;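 also: CHO cells stably expressing TAAR1 with calcium dye readout; 0% = DMSO vehicle and 100% = full agonist response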
# Starred values were filed as active, the others as inactive; . = no result shown. Shown are actives, neighbours in structure and some others; about 2.3% of the full set was active somewhere.
SMILES,TAAR1 antag,OXTR potentiator,V1R ag counter,OXTR ag,TAAR1 agonist,nonsel antag count,TAAR1 ant conf,Ga16 nonsel ag,TAAR1 ag count
CN(CC(=O)Nc1ccc(Cl)c(C(F)(F)F)c1)C(=O)c1cc(-c2ccncc2)nc2ccccc12,50.0*,-4.8,-0.5,-0.4,8.9,32.6*,53.2*,10.1,10.0
CCOC(=O)C1CCN(C(=O)CNC(=O)c2nn(-c3ccc(OC)c(Cl)c3)c(=O)c3ccccc23)CC1,60.6*,-6.6,-1.7,-2.0,13.3,27.9*,41.9,6.9,6.0
O=C(c1cc(-c2ccccc2Cl)nc2ccccc12)N1CCN(c2ccccc2O)CC1,59.3*,-7.8,-1.0,1.3,13.9,22.2*,36.5,7.2,5.6
Cc1cc2cc(CCNC(=O)C(=O)c3c[nH]c4ccccc34)c(=O)[nH]c2cc1C,65.1*,-11.8,0.7,2.0,19.5,29.6*,45.0,9.0,7.2
COc1cccc(CN(C)C(=O)c2cc(-c3ccc(F)cc3)nc3ccccc23)c1,.,-3.8,2.3,-0.7,.,.,.,.,.
CCOC(=O)c1cnc2ccc(C)cc2c1Nc1ccc(N2CCOCC2)cc1,61.5*,-5.8,-0.8,-1.5,10.4,30.4*,58.0*,12.8*,19.2
COc1ccc(N=Nc2c(C)[nH][nH]c2=O)cc1,0.0,7.6,-0.9,-1.8,-1.8,.,.,.,.
O=C(Nc1ccc(F)c(Cl)c1)NC1CC1,104.8*,-3.0,1.8,0.1,1.8,-4.5,2.4,10.1,15.2
CCc1ccc(C(O)(CC(C)C)C(CN2CCOCC2)c2ccccc2)cc1 (stereo not given),-19.1,.,.,.,25.6,.,.,.,.
N#Cc1nc(COc2ccc(Cl)cc2)oc1NCc1ccc2c(c1)OCO2,50.0*,-5.8,0.3,-1.1,7.7,22.1*,17.2,-0.4,-0.6
COc1ccc(C2CC(=O)C(c3ccccc3)=CN2Cc2ccccc2)cc1 (stereo not given),58.0*,.,.,.,1.7,28.2*,48.5,3.1,9.0
COc1ccc2sc(-c3ccccc3OC)c(-c3ccc(SC)cc3)c2c1,-28.2,.,.,.,4.7,.,.,.,.
Cc1cc(C)nc(/N=C(\N)Nc2ccc(S(=O)(=O)Nc3nc(C)cc(C)n3)cc2)n1,.,-1.3,0.5,1.0,.,.,.,.,.
COc1ccc(N2CCN(C(=O)c3ccc(CS(=O)(=O)c4ccc(Br)cc4)o3)CC2)cc1,2.0,-8.8,1.7,1.2,2.9,.,.,.,.
C[C@@H](C(=O)O)[C@H]1C[C@]1(C)[C@H](NC(=O)OCc1ccccc1)c1ccccc1,75.2*,-9.2,-0.2,-0.2,-0.5,5.6,3.5,2.2,-1.3
O=C(O)c1ccc(N/N=C/c2ccc(OC(=O)c3cccc(Cl)c3)cc2)cc1,84.1*,-18.3,4.8,7.5,19.6,47.8*,60.3*,8.1,12.8
NC(=O)C1CCN(C(=O)c2cc(-c3ccc(Cl)s3)nc3ccccc23)CC1,59.9*,-3.2,1.3,3.4,12.4,32.3*,43.9,10.6,12.6
O=C(NCCc1ccc(OC(F)F)cc1)C1CC(=O)N(c2ccc3c(c2)OCCO3)C1 (stereo not given),12.3,-7.1,2.2,1.8,-0.3,.,.,.,.
CN(c1ccc(OCC(=O)OCC(=O)c2c(N)n(C)c(=O)n(C)c2=O)cc1)S(=O)(=O)c1ccc2ccccc2c1,76.9*,-5.6,1.1,1.1,14.8,34.8*,56.4*,8.5,10.4
COc1cc(/C=N/Nc2nc(Nc3ccccc3)nc(-n3nc(C)cc3C)n2)cc(OC)c1OC,64.5*,-8.2,-0.5,-1.7,5.8,24.1*,37.9,6.0,7.2
CC(C)C(=O)OC1CCS(=O)(=O)c2sccc21 (stereo not given),-18.9,-16.2,0.5,-1.8,5.9,.,.,.,.
Cc1nc2ccc3nc(NC(=O)C4COc5ccccc5O4)sc3c2s1 (stereo not given),60.7*,-5.4,0.6,-0.1,1.2,28.8*,29.6,2.1,0.6
Cc1ncc(CO)c2c1Oc1nc(-c3ccccc3)nc(SCC(=O)N(C)c3ccccc3)c1C2,61.9*,-12.9,3.1,0.8,7.8,26.6*,45.9,6.4,7.1
Cc1c(C(=O)NCc2ccccc2)oc2c1C(=O)CCC2,-15.0,-1.7,-0.3,-0.3,1.8,.,.,.,.
O=C1OCc2cc(NC(=O)C34CC5CC(CC(C5)C3)C4)ccc21,-0.8,-7.6,0.4,-0.6,17.4,.,.,.,.
SMILES,TAAR1 antag,OXTR potentiator,V1R ag counter,OXTR ag,TAAR1 agonist,nonsel antag count,TAAR1 ant conf,Ga16 nonsel ag,TAAR1 ag count
C(=N\Nc1nc(-c2cccnc2)nc2ccccc12)/c1ccccc1,41.1,-1.9,-0.6,-1.6,9.5,.,.,.,.
COc1cc(CNc2ncnc3c2ncn3[C@H]2CN(Cc3cccc(C(F)(F)F)c3)C[C@@H](CO)O2)cc(OC)c1OC,0.0,.,.,.,7.8,.,.,.,.
Cc1cccc(NC(=O)CN(C)S(=O)(=O)c2cccc3nsnc23)c1C,-9.3,-13.5,-0.2,-1.8,3.7,.,.,.,.
O=C(Nc1ccccc1)Nc1ccc(Nc2ccccc2)cc1,14.9,-6.0,3.9,3.6,20.9,.,.,.,.
CCOC(=O)Nc1ccc2c(c1)Cc1cc([N+](=O)[O-])ccc1-2,-2.9,.,.,.,0.0,.,.,.,.
CCn1c(=S)sc2c(=O)n(CC(=O)Nc3ccccc3OC)c(C)nc21,-7.4,-5.8,1.9,0.8,0.3,.,.,.,.
O=C(Cc1ccccc1F)Nc1nc(-c2ccc(F)cc2)cs1,73.9*,-9.4,4.4,-1.9,4.9,30.0*,59.4*,8.7,13.7
COc1ccccc1CCn1cnc(-c2ccccc2)c1CC(C)C,55.9*,.,.,.,6.9,41.5*,49.1*,12.4*,26.0

# High-throughput results from PubChem.
